Test [1] concerns Escherichia coli. Description: Antibacterial activity against sensitive Escherichia coli ATCC 10536 assessed as reduction in growth in presence of p-aminobenzoic acid. The format is functional, organism-based. The essentials: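 Reversal test. Drug inhibition was challenged with PABA in Sahyun et al. medium plus 0.6% acid-hydrolyzed casein. Growth read as turbidity on a Klett-Summerson colorimeter. Scored as reversal or nonreversal of the drug inhibition.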

Test [2] relates to Lacticaseibacillus casei. Kind of test: Antibacterial activity against chlorguanide triazine-resistant Lactobacillus casei ATCC 7469 assessed as reduction in growth in presence of 0.001 ug/ml folic acid. The format is functional, organism-based. The method, boiled down:
(§1)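 Folate-requiring strains grown in medium with folic acid, 0.002 µg/ml for S. faecium and 0.001 µg/ml for L. casei; P. cerevisiae given folinic acid, 0.001 µg/ml. Resistant substrains came from serial transfer in rising chlorguanide triazine, and the most resistant were used. Compounds tested up to 1000 µg/ml, or 100 µg/ml when supply was limited. Growth read as Klett turbidity; IC50 is the µM concentration giving 50% growth inhibition.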

Test [3] has as its system Plasmodium berghei. Description: Antimalarial activity against Plasmodium berghei infected in sc dosed mouse assessed as active dose required to increase of 100% in mean survival time. It is filed as functional. Particulars: read-out: MED. The method, boiled down:
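Mice received a standard blood-induced P. berghei inoculum and were then treated with one subcutaneous dose of compound suspended in peanut oil. The minimum active dose is the lowest dose that raised mean survival time by 100%.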

In test [4] the test system is Enterococcus faecium. Kind of test: Antibacterial activity against chlorguanide triazine-resistant Streptococcus faecium ATCC 8043 assessed as reduction in growth in presence of 0.002 ug/ml folic acid. It is filed as functional, organism-based. The essentials: as §1
A short description of test [5]: Antibacterial activity against sensitive Pediococcus cerevisiae ATCC 808 assessed as reduction. It is filed as functional. The method, boiled down: (§2)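 P. cerevisiae grown with folinic acid at 0.001 μg/ml in the earlier-described medium. Turbidity read on a Klett-Summerson colorimeter. IC50 is the micromolar concentration reducing growth to 50% of control. Top concentration was 1000 μg/ml, or 100 μg/ml when supply was limited.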

Test [6] has as its system Enterococcus faecium. Description: Fold increase in resistance, ratio of IC50 for chlorguanide triazine-resistant Streptococcus faecium ATCC 8043 to IC50 for sensitive Streptococcus faecium ATCC 8043. It is filed as functional. The essentials: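 Resistant S. faecium substrain raised by serial transfer in increasing chlorguanide triazine. IC50 (µM, 50% growth inhibition by turbidity) was found for resistant and parent strains in folic acid (0.002 µg/ml) medium. Fold increase taken as IC50 resistant / IC50 sensitive.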

The subject of test [7] is Escherichia coli. Kind of test: Antibacterial activity against sensitive Escherichia coli ATCC 10536 assessed as reduction in growth. It is filed as functional, organism-based. The essentials:
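Growth inhibition in Sahyun et al. medium plus 0.6% acid-hydrolyzed casein. Growth read as turbidity on a Klett-Summerson photoelectric colorimeter. IC50 is the micromolar concentration giving 50% growth inhibition. Top concentration was 1000 μg/ml, or 100 μg/ml when compound was limited.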

The subject of test [8] is Pediococcus. Kind of test: Antibacterial activity against chlorguanide triazine-resistant Pediococcus cerevisiae ATCC 808 assessed as reduction in growth in presence of 0.001 ug/ml folinic acid. It is filed as functional. The essentials: as §1
Test [9] relates to Enterococcus faecium. Description: Antibacterial activity against sensitive Streptococcus faecium ATCC 8043 assessed as reduction in growth in presence of 0.002 ug/ml folic acid. It is filed as functional, organism-based. The method, boiled down:
(§3)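 Folate-requiring strains in the medium of the earlier assay method. Folic acid was 0.002 μg/ml for S. faecium and 0.001 μg/ml for L. casei. Turbidity read on a Klett-Summerson colorimeter. IC50 is the micromolar concentration reducing growth to 50% of control. Top concentration was 1000 μg/ml, or 100 μg/ml if supply was limited.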

Test [10] deals with Enterococcus faecium. Kind of test: Antibacterial activity against sensitive Streptococcus faecium ATCC 8043 assessed as reduction in growth. It is filed as functional, organism-based. The method, boiled down:
as §1

Test [11] deals with Lacticaseibacillus casei. Description: Antibacterial activity against sensitive Lactobacillus casei ATCC 7469 assessed as reduction in growth in presence of 0.001 ug/ml folic acid. It is filed as functional, organism-based. The essentials:
as §3

The subject of test [12] is Lacticaseibacillus casei. Kind of test: Antibacterial activity against sensitive Lactobacillus casei ATCC 7469 assessed as reduction. It is filed as functional, organism-based. The essentials:
as §1

Test [13] relates to Pediococcus. Kind of test: Antibacterial activity against sensitive Pediococcus cerevisiae ATCC 808 assessed as reduction in growth in presence of 0.001 ug/ml folinic acid. The format is functional. The essentials: as §2
Test [14] deals with Pediococcus. Kind of test: Fold increase in resistance, ratio of IC50 for chlorguanide triazine-resistant Pediococcus cerevisiae ATCC 808 to IC50 for sensitive Pediococcus cerevisiae ATCC 808. The format is functional. The method, boiled down:
(§4)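 Resistant substrains were made by serial transfer in rising concentrations of cycloguanil, and the most resistant isolate of each organism was used. Both strains were assayed turbidimetrically under identical conditions. FIR = IC50 of the resistant strain divided by IC50 of the sensitive parent.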

Test [15] concerns Lacticaseibacillus casei. Description: Antibacterial activity against chlorguanide triazine-resistant Lactobacillus casei ATCC 7469 assessed as reduction in growth. It is filed as functional, organism-based. The essentials: as §1
For test [16], the system named is Plasmodium berghei. Kind of test: Antimalarial activity against Plasmodium berghei infected in sc dosed mouse assessed as dose required to survivors for period of 60 days. The format is functional. The essentials:
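Mice infected with a blood-induced P. berghei inoculum were given one subcutaneous dose in peanut oil. Survivors at 60 days counted as cured. The minimum curative dose is the lowest dose that cured any mouse.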

Test [17] in a line: Antibacterial activity against chlorguanide triazine-resistant Pediococcus cerevisiae ATCC 808 assessed as reduction in growth. It is filed as functional. The method, boiled down: as §1
For test [18], the system named is Enterococcus faecium. Kind of test: Antibacterial activity against chlorguanide triazine-resistant Streptococcus faecium ATCC 8043 assessed as reduction in growth. It is filed as functional, organism-based. The essentials: as §1
Test [19] concerns Lacticaseibacillus casei. Kind of test: Fold increase in resistance, ratio of IC50 for chlorguanide triazine-resistant Lactobacillus casei ATCC 7469 to IC50 for sensitive Lactobacillus casei ATCC 7469. The format is functional. The method, boiled down:
as §4

Active and inactive are the calls of the source. The calls are words filed in the database; no cut-off is given here.

Consider `Nc1ncc(Cc2ccc3c(c2)OCO3)c(N)n1`, for which, in test [1], the inhibition entry is “Active”. In addition, the inhibition entry in test [2], in [4], in test [8], in test [9], in [11] and in test [13] was “inactive” in each case. Moreover, the minimal effective dose in test [3] came to 640 mg/kg. In addition, the IC50 in test [5] was 12.3 µM; in test [7], 45 µM; in test [10] it was 0.25 µM; in test [12], 0.94 µM; in test [15], 0.25 µM; in test [17] it was 90.1 µM. Besides, the IC50 in test [18] came to 24.2 µM. Besides, the entries for the “Ratio IC50” value in [6], in test [14] and in test [19] were 96.8, 7.3 and 0.27, respectively. Further, the MCD in [16] stood at 640 mg/kg.

As for `CC(C)c1nc2nc(N)nc(N)c2nc1C(C)C`, the inhibition entry in test [1] is “Active”. Further, the inhibition result in test [2], in [4], in test [8], in test [9], in test [11] and in [13] was “inactive” in each case. Also, the minimal effective dose in test [3] stood at 640 mg/kg. Also, the IC50 in [5] amounted to 0.07 µM; in test [7], 8.1 µM; in test [10] it was 0.005 µM; in test [12] it was 3.2 µM; in test [15], 0.5 µM; in test [17], 0.5 µM. In addition, in test [18], the IC50 came out at 0.3 µM. The entries for the “Ratio IC50” value in test [6], in test [14] and in [19] were 60, 7 and 0.16, respectively. Further, the MCD in test [16] is 640 mg/kg.

On to `Nc1nc(N)c2cc(Sc3ccc(Cl)cc3)ccc2n1`, for which the inhibition result in test [1] was “Active”. In addition, the inhibition entry in test [2], in test [4], in test [8], in test [9], in [11] and in test [13] was “inactive” throughout. Further, the minimal effective dose in test [3] was 5 mg/kg. Moreover, the IC50 in [5] was determined as 0.028 µM; in [7], 0.4 µM; in [10], 0.001 µM; in [12], 0.028 µM; in test [15] it was 0.01 µM; in [17], 0.4 µM. In addition, the IC50 in [18] was 0.18 µM. Besides, the “Ratio IC50” value in test [6] came to 180; in test [14] it was 14.3; in test [19] it was 0.36. In addition, the MCD in test [16] was 40 mg/kg.

Take `COc1cc(Cc2cnc(N)nc2N)cc(OC)c1OC` [TRIMETHOPRIM]: in test [1], the inhibition result was “Active”. Also, the inhibition result in test [2], in test [4], in test [8], in test [9], in [11] and in test [13] was “inactive” throughout. Also, in test [3], the minimal effective dose was above 640 mg/kg. The IC50 was 11.7 µM in [5]; 0.4 µM in test [7]; 0.08 µM in test [10]; 0.19 µM in [12]; 0.017 µM in [15]; 67.5 µM in [17]. Also, the IC50 in test [18] is 1.2 µM. The “Ratio IC50” value in test [6] worked out at 15; in test [14], 6; in test [19] it was 0.09. Further, in [16], the MCD is above 640 mg/kg.

As for `O=C1C(O)=C(CCCCCCCCC2CCCCC2)C(=O)c2ccccc21` [MENOCTONE], the inhibition result in [2], in test [4], in test [8], in [9], in test [11] and in [13] was “Active” each time. Further, the minimal effective dose in test [3] turned out to be 40 mg/kg. In addition, the IC50 in [5] is 1000 µM; in test [7] it was above 2700 µM; in test [10] it was 407 µM; in test [12], 61 µM; in test [15], 19 µM; in test [17], 570 µM. Besides, the IC50 in test [18] turned out to be 394 µM. In addition, the “Ratio IC50” value in test [6] amounted to 1; in test [14], 0.6; in [19] it was 0.3. For the same compound, the MCD in test [16] came out at 160 mg/kg.

Consider `CC1(C)N=C(N)N=C(N)N1c1ccc(Cl)cc1` [CYCLOGUANIL], for which the inhibition result in test [2], in test [4], in test [8], in [9], in test [11] and in test [13] was “inactive” throughout. Also, in test [3], the minimal effective dose turned out to be 20 mg/kg. In addition, the IC50 in test [5] is 35 µM; in [7] it was above 3470 µM; in test [10] it was 0.017 µM; in test [12], 16.3 µM; in test [15], 2400 µM; in [17], 900 µM. In addition, in test [18], the IC50 is 3300 µM. Further, the figures for the “Ratio IC50” value in test [6], in test [14] and in test [19] were 194000, 26 and 147, respectively. Also, the MCD in test [16] is 40 mg/kg.

As to `N=C(N)NC(=O)Nc1ccc([N+](=O)[O-])cc1`, the inhibition entry in test [2], in test [4], in test [8], in [9], in test [11] and in test [13] was “Active” in each case. In addition, the minimal effective dose in test [3] is 640 mg/kg. The IC50 in [5] was 83 µM; in test [7], above 4480 µM; in test [10] it was 1300 µM; in test [12] it was 157 µM; in test [15], 1800 µM; in [17] it was 197 µM. Further, the IC50 in [18] turned out to be 2500 µM. Besides, the “Ratio IC50” value in [6] was 2; in test [14], 2; in test [19], 12. In test [16], the MCD came to 640 mg/kg.

Consider `CN1CCCCC1CNc1nc(-c2ccc(Cl)c(Cl)c2)nc(C(Cl)(Cl)Cl)n1` (configuration not stated), for which the inhibition result in [2], in test [4], in [8], in test [9], in test [11] and in test [13] was “Active” throughout. Besides, in test [3], the minimal effective dose worked out at 160 mg/kg. Moreover, the IC50 in test [5] came out at 4.9 µM; in test [10], 132 µM; in test [12] it was 3 µM; in test [15], 3.2 µM; in [17], 3.8 µM; in test [18] it was 128 µM. Also, the “Ratio IC50” value was 0.97 in test [6], 1 in test [14] and 1.1 in [19]. Further, in test [16], the MCD came out at 320 mg/kg.

Source of the values: ChEMBL document CHEMBL3272032, “Antifolate studies. Activities of 40 potential antimalarial compounds against sensitive and chlorguanide triazine resistant strains of folate-requiring bacteria and Escherichia coli” (J Med Chem, 1977).
